Common to all, as to format: functional, cell-based
The subject of one experiment is ECa-109 cell line. Nature of the experiment: Antiproliferative activity against human EC109 cells after 48 hrs by MTT assay. To be noted: ECa-109, 48 h. Summed up: (§1)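 Cells exposed to compounds for 48 h, then read by MTT. IC50 is the concentration giving 50% inhibition of tumour cell proliferation, taken from dose-response curves. Values are means±SD of three independent experiments. 5-FU was the reference drug.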

In the next experiment the test system is MGC-803. Nature of the experiment: Antiproliferative activity against human MGC803 cells after 48 hrs by MTT assay. Particulars: MGC-803, 48 h. Summed up:
as §1
Background: Tetrazolium assays rely on reduction of a dye to a coloured formazan, in cell work by metabolically active cells.

A further experiment has as its system PC-3. Nature of the experiment: Antiproliferative activity against human PC3 cells after 48 hrs by MTT assay. To be noted: PC-3, 48 h. The gist of the method: as §1

Data on five molecules can be found in ChEMBL document CHEMBL4130370, “Discovery of 5,6-diaryl-1,2,4-triazines hybrids as potential apoptosis inducers” (Eur J Med Chem, 2017).

Usually IC50 stands for the midpoint of a concentration-inhibition curve. Read a high IC50 as weaker potency.

Consider `COc1ccc(-c2coc3cc(OCCCn4cc(CSc5nnc(-c6ccccc6)c(-c6ccccc6)n5)nn4)ccc3c2=O)cc1`, for which the IC50 in the experiment with ECa-109 cell line is more than 100 µM; with MGC-803, more than 100 µM; with PC-3 it was 10.2 µM.
On to `Cc1ccc(Cn2cc(CSc3nnc(-c4ccccc4)c(-c4ccccc4)n3)nn2)cc1`, for which the IC50 with ECa-109 cell line was 12.4 µM; in the experiment with MGC-803, 34.8 µM; in the experiment on PC-3 it was 22.6 µM.
As to `COc1ccc(C(=O)/C=C/c2ccc(-n3cc(CSc4nnc(-c5ccccc5)c(-c5ccccc5)n4)nn3)cc2)cc1`, the results for the IC50 in the experiment on ECa-109 cell line, with MGC-803 and with PC-3 were more than 100 µM, 36.7 µM and more than 100 µM, respectively.
As for `O=c1cc(OCCCn2cc(CSc3nnc(-c4ccccc4)c(-c4ccccc4)n3)nn2)c2ccccc2o1`, the values for the half-maximal inhibitory concentration (IC50) with ECa-109 cell line, with MGC-803 and with PC-3 were more than 100 µM, more than 100 µM and 57.8 µM, respectively.
On to `COc1ccc(Cn2cc(CSc3nnc(-c4ccccc4)c(-c4ccccc4)n3)nn2)cc1`, for which the IC50 in the experiment on ECa-109 cell line came to 28.4 µM; with MGC-803 it was 22.7 µM; in the experiment with PC-3, 27.5 µM.
